Test results from ChEMBL document CHEMBL1138195, “Highly chiral muscarinic ligands: the discovery of (2S,2'R,3'S,5'R)-1-methyl-2-(2-methyl-1,3-oxathiolan-5-yl)pyrrolidine 3-sulfoxide methyl iodide, a potent, functionally selective, M2 partial agonist” (J Med Chem, 2006).

Columns and labels:
[1] = target: T1, Muscarinic acetylcholine receptor M5 (Homo sapiens, UniProt P08912); assay: Binding affinity to cloned human muscarinic M5 receptor expressed in CHO cells; type: cell-based
T1 sequence (P08912 whole entry): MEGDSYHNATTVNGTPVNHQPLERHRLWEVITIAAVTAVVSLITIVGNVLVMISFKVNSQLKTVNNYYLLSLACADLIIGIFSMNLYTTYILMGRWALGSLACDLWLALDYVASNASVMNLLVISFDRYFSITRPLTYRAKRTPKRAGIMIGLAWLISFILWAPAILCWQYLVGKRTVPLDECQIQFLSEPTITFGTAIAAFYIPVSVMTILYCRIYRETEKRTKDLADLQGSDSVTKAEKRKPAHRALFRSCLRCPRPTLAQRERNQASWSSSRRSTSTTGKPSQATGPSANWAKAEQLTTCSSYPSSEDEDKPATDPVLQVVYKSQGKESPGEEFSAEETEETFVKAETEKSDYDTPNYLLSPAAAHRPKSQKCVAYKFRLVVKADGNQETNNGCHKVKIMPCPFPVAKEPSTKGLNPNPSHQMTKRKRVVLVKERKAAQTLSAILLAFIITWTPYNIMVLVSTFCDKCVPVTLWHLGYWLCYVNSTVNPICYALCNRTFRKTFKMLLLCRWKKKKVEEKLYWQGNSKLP
In short: (§1)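 Membranes from CHO cells stably expressing human hm2, hm4 or hm5 receptors, at 70, 50 and 25 µg/mL protein respectively. 0.2 nM [3H]NMS displaced by unlabelled ligand for 120 min at room temperature, in 25 mM sodium phosphate with 5 mM MgCl2, pH 7.4. Rapid filtration, then scintillation counting. Mean of at least three experiments.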

[2] = target: T2, Muscarinic acetylcholine receptor M1 (Homo sapiens, UniProt P11229); assay: Binding affinity to cloned human muscarinic M1 receptor expressed in CHO cells; type: cell-based; details: for Log Ki: cho
T2 sequence (P11229 whole entry): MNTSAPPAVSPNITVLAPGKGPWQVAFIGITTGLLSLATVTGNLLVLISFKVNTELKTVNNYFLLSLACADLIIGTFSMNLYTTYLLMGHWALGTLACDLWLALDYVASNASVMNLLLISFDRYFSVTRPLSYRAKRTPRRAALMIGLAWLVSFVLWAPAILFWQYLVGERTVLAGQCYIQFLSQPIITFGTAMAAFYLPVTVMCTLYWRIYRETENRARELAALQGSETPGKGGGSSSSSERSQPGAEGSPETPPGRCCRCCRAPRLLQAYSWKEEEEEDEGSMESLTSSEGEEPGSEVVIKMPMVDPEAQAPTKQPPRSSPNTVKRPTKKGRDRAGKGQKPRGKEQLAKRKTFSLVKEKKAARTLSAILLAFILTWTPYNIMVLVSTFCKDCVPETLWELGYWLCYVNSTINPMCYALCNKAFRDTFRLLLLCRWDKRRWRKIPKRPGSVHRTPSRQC

[3] = target: T3, Muscarinic acetylcholine receptor M2 (Homo sapiens, UniProt P08172); assay: Binding affinity to cloned human muscarinic M2 receptor expressed in CHO cells; type: cell-based; in short: as §1
T3 sequence (P08172 whole entry): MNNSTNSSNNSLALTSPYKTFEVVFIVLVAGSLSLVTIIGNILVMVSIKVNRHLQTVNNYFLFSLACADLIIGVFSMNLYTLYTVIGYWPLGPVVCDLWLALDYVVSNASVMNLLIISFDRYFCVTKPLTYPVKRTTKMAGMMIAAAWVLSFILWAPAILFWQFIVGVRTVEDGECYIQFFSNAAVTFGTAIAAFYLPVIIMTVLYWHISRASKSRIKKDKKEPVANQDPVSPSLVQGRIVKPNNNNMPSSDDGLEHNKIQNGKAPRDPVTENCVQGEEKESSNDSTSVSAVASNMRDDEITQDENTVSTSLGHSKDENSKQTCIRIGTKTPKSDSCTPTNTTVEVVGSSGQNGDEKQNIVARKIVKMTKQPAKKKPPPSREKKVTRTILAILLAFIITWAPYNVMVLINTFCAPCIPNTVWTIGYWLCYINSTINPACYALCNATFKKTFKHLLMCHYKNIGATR

[4] = target: Muscarinic acetylcholine receptor M3 (Homo sapiens, UniProt P20309); assay: Binding affinity to cloned human muscarinic M3 receptor expressed in CHO cells; type: cell-based; details: for Log Ki: cho
[5] = target: T4, Muscarinic acetylcholine receptor M4 (Homo sapiens, UniProt P08173); assay: Binding affinity to cloned human muscarinic M4 receptor expressed in CHO cells; type: cell-based; details: for Log Ki: cho; in short: as §1
T4 sequence (P08173 whole entry): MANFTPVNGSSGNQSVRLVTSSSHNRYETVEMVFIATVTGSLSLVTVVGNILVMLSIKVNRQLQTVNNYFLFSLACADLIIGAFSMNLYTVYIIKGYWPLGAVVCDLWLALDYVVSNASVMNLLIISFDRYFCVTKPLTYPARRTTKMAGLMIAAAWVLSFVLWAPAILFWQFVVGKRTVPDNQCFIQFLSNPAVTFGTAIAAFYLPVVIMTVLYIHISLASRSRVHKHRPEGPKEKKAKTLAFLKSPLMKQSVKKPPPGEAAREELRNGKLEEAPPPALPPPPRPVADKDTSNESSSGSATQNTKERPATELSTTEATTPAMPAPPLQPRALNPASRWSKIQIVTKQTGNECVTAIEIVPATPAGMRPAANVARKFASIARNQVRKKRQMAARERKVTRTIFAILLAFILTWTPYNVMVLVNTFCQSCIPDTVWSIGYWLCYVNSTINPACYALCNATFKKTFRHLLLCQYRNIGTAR

[6] = target: T5, Muscarinic acetylcholine receptor M1 (Homo sapiens) (UniProt P11229); assay: Antagonist affinity at muscarinic M1 receptor in rabbit vas deferens; type: functional, tissue-based; details: Oryctolagus cuniculus, target entry is the homologue from another species
T5 sequence (whole entry): T2 sequence (P11229 whole entry)
In short: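 Field-stimulated (0.1 ms, 2 Hz, 10-15 V), contractions recorded isometrically after 1 h equilibration. Cumulative dose-response curves against p-Cl-McN-A-343 reference. Antagonists incubated 60 min before the repeat curve. Reported as pD2 (-log ED50) with intrinsic activity, or as pKb.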

[7] = target: T6, Muscarinic acetylcholine receptor M2 (Homo sapiens) (UniProt P08172); assay: Agonist potency at muscarinic M2 receptor in guinea pig atrium; type: functional, tissue-based; details: Cavia porcellus; Cardiac atrium; target entry is the homologue from another species
T6 sequence (whole entry): T3 sequence (P08172 whole entry)
In short: (§2)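 Guinea pig left atria in PSS at 30 °C, paced by square-wave pulses (1 ms, 1 Hz, 5-10 V). Inotropic force recorded isometrically after 2 h equilibration, with cumulative dose-response curves to arecaidine propargyl ester as reference. Antagonists incubated 60 min after a 30 min wash, then the curve was repeated. Values given as pD2 with intrinsic activity, or as pKb.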

[8] = target: T6, Muscarinic acetylcholine receptor M2 (Homo sapiens); assay: Antagonist affinity at muscarinic M2 receptor in guinea pig atrium; type: functional, tissue-based; details: Cavia porcellus; Cardiac atrium; target entry is the homologue from another species; in short: as §2
[9] = target: Muscarinic acetylcholine receptor M3 (Cavia porcellus) (UniProt Q8VH26); assay: Agonist potency at muscarinic M3 receptor in guinea pig ileum; type: functional, tissue-based
In short: (§3)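 Isolated guinea pig tissue contractions, measured against arecaidine propargyl ester control curves. Agonists: cumulative dose-response curve after a 30 min wash, responses as % of the control maximum. Antagonists: 60 min incubation, then a new agonist curve. Parallel time-control tissues were run. Values expressed as pD2 (-log ED50) with intrinsic activity, or as pKb (-log Kb).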

[10] = target: Muscarinic acetylcholine receptor M3 (Cavia porcellus) (UniProt Q8VH26); assay: Antagonist affinity at muscarinic M3 receptor in guinea pig ileum; type: functional, tissue-based; in short: as §3
[11] = target: T7, Muscarinic acetylcholine receptor M4 (Homo sapiens) (UniProt P08173); assay: Antagonist affinity at muscarinic M4 receptor in guinea pig lung strips; type: functional; details: Cavia porcellus, target entry is the homologue from another species; in short: as §3
T7 sequence (whole entry): T4 sequence (P08173 whole entry)

[12] = target: T6, Muscarinic acetylcholine receptor M2 (Homo sapiens); assay: Efficacy of agonist at muscarinic M2 receptor in guinea pig atrium as ratio of Ka/ED50; type: functional, tissue-based; details: Cavia porcellus; Cardiac atrium; target entry is the homologue from another species
In short: (§4)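 Functional affinity constants (Ka) obtained in the atrium and ileum preparations. Full agonists: Furchgott-Bursztyn method. Partial agonists: Waud method, comparing their concentration-response curves with arecaidine propargyl ester, with equieffective concentrations read graphically. Ka was then related to ED50.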

[13] = target: Muscarinic acetylcholine receptor M3 (Cavia porcellus) (UniProt Q8VH26); assay: Efficacy of agonist at muscarinic M3 receptor in guinea pig ileum as ratio of Ka/ED50; type: functional, tissue-based; in short: as §4

Sequence of Muscarinic acetylcholine receptor M3 (P20309 whole entry): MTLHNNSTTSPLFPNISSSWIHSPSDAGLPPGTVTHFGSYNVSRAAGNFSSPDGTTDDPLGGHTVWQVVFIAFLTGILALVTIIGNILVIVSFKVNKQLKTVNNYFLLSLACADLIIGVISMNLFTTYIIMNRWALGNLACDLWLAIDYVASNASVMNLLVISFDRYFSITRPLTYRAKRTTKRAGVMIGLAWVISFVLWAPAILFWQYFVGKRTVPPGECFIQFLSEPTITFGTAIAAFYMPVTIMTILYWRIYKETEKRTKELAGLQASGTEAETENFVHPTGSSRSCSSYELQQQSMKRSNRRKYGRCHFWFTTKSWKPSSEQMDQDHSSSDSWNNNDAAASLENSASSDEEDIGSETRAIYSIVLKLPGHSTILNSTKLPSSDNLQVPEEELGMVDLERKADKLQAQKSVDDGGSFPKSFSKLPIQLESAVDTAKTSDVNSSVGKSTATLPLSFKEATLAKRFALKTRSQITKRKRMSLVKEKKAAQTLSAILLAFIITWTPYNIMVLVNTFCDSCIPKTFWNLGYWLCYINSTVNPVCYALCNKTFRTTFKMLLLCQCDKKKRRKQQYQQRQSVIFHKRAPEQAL
Sequence of Muscarinic acetylcholine receptor M3 (Cavia porcellus) (Q8VH26 1-587): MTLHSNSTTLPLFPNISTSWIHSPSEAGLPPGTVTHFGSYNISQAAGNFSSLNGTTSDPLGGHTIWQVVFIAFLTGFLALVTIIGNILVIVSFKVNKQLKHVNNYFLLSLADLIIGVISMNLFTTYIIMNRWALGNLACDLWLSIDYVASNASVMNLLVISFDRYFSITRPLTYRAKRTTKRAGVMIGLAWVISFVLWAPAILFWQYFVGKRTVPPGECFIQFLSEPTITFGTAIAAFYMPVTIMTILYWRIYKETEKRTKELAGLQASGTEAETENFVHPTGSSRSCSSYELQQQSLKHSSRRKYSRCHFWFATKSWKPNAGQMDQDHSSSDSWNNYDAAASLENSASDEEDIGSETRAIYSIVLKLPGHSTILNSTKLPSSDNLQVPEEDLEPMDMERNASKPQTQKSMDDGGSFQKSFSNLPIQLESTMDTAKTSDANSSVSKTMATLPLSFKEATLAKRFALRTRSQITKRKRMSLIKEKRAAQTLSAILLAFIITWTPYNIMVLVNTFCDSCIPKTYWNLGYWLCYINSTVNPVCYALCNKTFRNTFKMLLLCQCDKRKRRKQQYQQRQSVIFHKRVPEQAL

SMILES	Ki [1] [µM]	Ki [2] [µM]	Ki [3] [µM]	Ki [4] [µM]	Ki [5] [µM]	pKb [6]	Activity [7]	pKb [8]	Activity [9]	pKb [10]	pKb [11]	-logKa [7]	pD2 [7]	-logKa [9]	pD2 [9]	Ratio [12]	Ratio [13]	Log Ki [2]	Log Ki [4]	Log Ki [5]
C[C@@H]1O[C@H]([C@H]2CCCN2C)C[S@@+]1[O-]	> 100	> 100	> 100	> 100	> 100	–	–	–	–	–	–	–	–	–	–	–	–	–	–	–
C[C@H]1O[C@@H]([C@H]2CCCN2C)C[S@@+]1[O-]	> 100	> 100	> 100	> 100	> 100	–	–	–	–	–	–	–	–	–	–	–	–	–	–	–
C[C@H]1O[C@@H]([C@@H]2CCC[N+]2(C)C)C[S@+]1[O-]	> 100	> 100	77.6	> 100	> 100	< 5	0	< 5	0	< 5	< 5	–	–	–	–	–	–	–	–	–
C[C@@H]1O[C@H]([C@H]2CCC[N+]2(C)C)C[S@@+]1[O-]	> 100	> 100	9.33	> 100	> 100	< 5	0.58	–	1	–	< 5	5.11	6.11	4.87	5.58	12	7	–	–	–
C[C@H]1O[C@@H]([C@@H]2CCC[N+]2(C)C)C[S@@+]1[O-] (stereo in doubt; (+)-7)	–	–	–	–	–	< 5	0	< 5	0	< 5	< 5	–	–	–	–	–	–	–	–	–
C[C@H]1O[C@@H]([C@@H]2CCC[N+]2(C)C)C[S@@+]1[O-] (stereo in doubt; (-)-6) [listing 1 of 2 here]	> 100	> 100	28.8	> 100	> 100	–	–	–	–	–	–	–	–	–	–	–	–	–	–	–
C[C@H]1O[C@@H]([C@@H]2CCCN2C)C[S@+]1[O-]	> 100	> 100	87.1	> 100	> 100	< 5	0	< 5	0	< 5	< 5	–	–	–	–	–	–	–	–	–
C[C@H]1O[C@@H]([C@@H]2CCC[N+]2(C)C)C[S@@+]1[O-].[I-] (stereo in doubt; (-)-8)	> 100	–	> 100	–	–	–	–	–	–	–	–	–	–	–	–	–	–	< -4	< -4	< -4
C[C@@H]1O[C@H]([C@@H]2CCCN2C)C[S@+]1[O-]	> 100	> 100	89.1	> 100	> 100	< 5	0	< 5	0	< 5	< 5	–	–	–	–	–	–	–	–	–
C[C@H]1O[C@@H]([C@H]2CCCN2C)C[S@+]1[O-]	> 100	> 100	> 100	> 100	> 100	–	–	–	–	–	–	–	–	–	–	–	–	–	–	–
C[C@H]1O[C@@H]([C@@H]2CCC[N+]2(C)C)C[S@@+]1[O-].[I-] (stereo in doubt; (+)-7)	57.5	–	81.3	–	–	–	–	–	–	–	–	–	–	–	–	–	–	< -4	< -4	< -4
C[C@@H]1O[C@H]([C@H]2CCCN2C)C[S@+]1[O-]	> 100	> 100	> 100	> 100	> 100	–	–	–	–	–	–	–	–	–	–	–	–	–	–	–
C[C@@H]1O[C@H]([C@H]2CCC[N+]2(C)C)C[S@+]1[O-]	> 100	> 100	> 100	> 100	> 100	–	–	–	–	–	–	–	–	–	–	–	–	–	–	–
C[C@H]1O[C@@H](C[N+](C)(C)C)C[S+]1[O-] (single isomer, unassigned; (-))	–	–	–	–	–	–	–	–	–	–	–	5.22	6.66	5.38	6.95	28	37	–	–	–
C[C@@H]1O[C@H]([C@@H]2CCCN2C)C[S@@+]1[O-]	> 100	> 100	> 100	> 100	> 100	< 5	0	< 5	0	< 5	< 5	–	–	–	–	–	–	–	–	–
C[C@H]1O[C@@H]([C@@H]2CCC[N+]2(C)C)C[S@@+]1[O-] (stereo in doubt; (-)-8)	–	–	–	–	–	< 5	0	< 5	0	< 5	< 5	–	–	–	–	–	–	–	–	–
C[C@H]1O[C@@H]([C@@H]2CCCN2C)C[S@@+]1[O-]	> 100	> 100	> 100	> 100	> 100	–	–	–	–	–	–	–	–	–	–	–	–	–	–	–
C[C@H]1O[C@@H]([C@@H]2CCC[N+]2(C)C)C[S@@+]1[O-] (stereo in doubt; (-)-6) [listing 2 of 2 here]	–	–	–	–	–	< 5	0	< 5	0	< 5	< 5	–	–	–	–	–	–	–	–	–
C[C@@H]1O[C@H]([C@@H]2CCC[N+]2(C)C)C[S@+]1[O-]	> 100	> 100	51.3	> 100	> 100	< 5	0.41	–	0	< 5	< 5	6.13	7.65	–	–	84	–	–	–	–
